# Measurements taken from ChEMBL document CHEMBL4765248, “Design, synthesis, biological evaluation and molecular docking study of novel thieno[3,2-d]pyrimidine derivatives as potent FAK inhibitors” (Eur J Med Chem, 2020).
# Tests used:
# [1] = test system: A549; assay: Antiproliferative activity against human A549 cells assessed as cell viability at 2.5 uM measured after 72 hrs by MTT assay (reference value: 100%); type: functional; settings: read-out: Activity
# [2] = test system: MDA-MB-231; assay: Induction of apoptosis in human MDA-MB-231 cells assessed as late apoptotic cells at 0.4 uM incubated for 48 hrs by Annexin V-FITC/PI staining based flow cytometric analysis (reference value: 1.49%); type: functional
# [3] = test system: MDA-MB-231; assay: Induction of apoptosis in human MDA-MB-231 cells assessed as early apoptotic cells at 0.1 uM incubated for 48 hrs by Annexin V-FITC/PI staining based flow cytometric analysis (reference value: 1.58%); type: functional
# [4] = molecular target: Tyrosine-protein kinase BTK (Homo sapiens) (UniProt Q06187); assay: Inhibition of His-tagged full length, recombinant human BTK expressed in baculovirus expression system at 1 uM by Selectscreen kinase assay
# Tyrosine-protein kinase BTK (Homo sapiens), sequence (Q06187 whole entry): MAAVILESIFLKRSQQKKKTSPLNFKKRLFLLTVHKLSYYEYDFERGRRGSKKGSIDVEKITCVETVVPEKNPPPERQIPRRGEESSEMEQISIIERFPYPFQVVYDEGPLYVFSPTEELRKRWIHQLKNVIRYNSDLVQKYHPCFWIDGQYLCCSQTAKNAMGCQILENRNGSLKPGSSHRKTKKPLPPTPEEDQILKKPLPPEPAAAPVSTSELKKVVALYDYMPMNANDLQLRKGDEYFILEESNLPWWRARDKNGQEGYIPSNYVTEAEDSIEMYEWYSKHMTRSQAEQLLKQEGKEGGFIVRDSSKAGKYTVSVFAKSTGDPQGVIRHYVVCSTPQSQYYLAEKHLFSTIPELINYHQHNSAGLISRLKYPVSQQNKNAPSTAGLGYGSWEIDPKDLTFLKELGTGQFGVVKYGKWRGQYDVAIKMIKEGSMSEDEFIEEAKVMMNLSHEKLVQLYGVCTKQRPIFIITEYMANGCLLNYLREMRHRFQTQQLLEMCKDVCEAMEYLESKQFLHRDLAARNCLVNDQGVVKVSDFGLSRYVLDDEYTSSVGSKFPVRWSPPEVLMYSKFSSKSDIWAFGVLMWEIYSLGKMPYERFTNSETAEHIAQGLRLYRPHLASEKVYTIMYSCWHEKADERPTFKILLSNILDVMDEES
# Method in brief: (§1)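 Single-point screen at 1 μM final against a panel of 25 kinases using a commercial profiling service; mean of three independent experiments each run in triplicate.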
# [5] = molecular target: Dual specificity mitogen-activated protein kinase kinase 1 (Homo sapiens) (UniProt Q02750); assay: Inhibition of His-tagged full length human MEK1 expressed in baculovirus expression system at 1 uM by Selectscreen kinase assay; method in brief: as §1
# [6] = test system: MDA-MB-231; assay: Antiproliferative activity against human MDA-MB-231 cells assessed as reduction in cell viability at 0.1 to 2.5 uM by MTT assay; type: functional, cell-based; settings: dose 0.1-2.5 µM, time 24-72 hrs, TDE = time-dependent effect
# [7] = test system: A549; assay: Antiproliferative activity against human A549 cells assessed as cell viability at 0.5 uM measured after 72 hrs by MTT assay (reference value: 100%); type: functional; settings: read-out: Activity
# [8] = molecular target: Serine/threonine-protein kinase Chk1 (Homo sapiens) (UniProt O14757); assay: Inhibition of His-tagged full length human CHK1 expressed in baculovirus expression system at 1 uM by Selectscreen kinase assay; method in brief: as §1
# Serine/threonine-protein kinase Chk1 (Homo sapiens), sequence (O14757 whole entry): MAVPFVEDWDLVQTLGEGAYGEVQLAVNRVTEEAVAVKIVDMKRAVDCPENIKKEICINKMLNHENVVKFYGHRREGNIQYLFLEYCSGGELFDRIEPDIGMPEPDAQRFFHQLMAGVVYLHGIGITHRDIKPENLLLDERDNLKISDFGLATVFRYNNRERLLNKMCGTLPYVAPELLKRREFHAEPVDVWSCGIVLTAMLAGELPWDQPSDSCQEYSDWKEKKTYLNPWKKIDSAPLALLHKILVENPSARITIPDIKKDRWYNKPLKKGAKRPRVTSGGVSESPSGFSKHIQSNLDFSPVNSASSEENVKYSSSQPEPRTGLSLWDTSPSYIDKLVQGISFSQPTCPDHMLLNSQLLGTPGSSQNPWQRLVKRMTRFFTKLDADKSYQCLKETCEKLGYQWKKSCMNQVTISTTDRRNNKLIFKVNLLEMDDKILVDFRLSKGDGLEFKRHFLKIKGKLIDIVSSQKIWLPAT
# [9] = molecular target: Serine/threonine-protein kinase B-raf (Homo sapiens) (UniProt P15056); assay: Inhibition of GST-tagged human full length BRAF expressed in baculovirus expression system at 1 uM by Selectscreen kinase assay; method in brief: as §1
# Serine/threonine-protein kinase B-raf (Homo sapiens), sequence (P15056 whole entry): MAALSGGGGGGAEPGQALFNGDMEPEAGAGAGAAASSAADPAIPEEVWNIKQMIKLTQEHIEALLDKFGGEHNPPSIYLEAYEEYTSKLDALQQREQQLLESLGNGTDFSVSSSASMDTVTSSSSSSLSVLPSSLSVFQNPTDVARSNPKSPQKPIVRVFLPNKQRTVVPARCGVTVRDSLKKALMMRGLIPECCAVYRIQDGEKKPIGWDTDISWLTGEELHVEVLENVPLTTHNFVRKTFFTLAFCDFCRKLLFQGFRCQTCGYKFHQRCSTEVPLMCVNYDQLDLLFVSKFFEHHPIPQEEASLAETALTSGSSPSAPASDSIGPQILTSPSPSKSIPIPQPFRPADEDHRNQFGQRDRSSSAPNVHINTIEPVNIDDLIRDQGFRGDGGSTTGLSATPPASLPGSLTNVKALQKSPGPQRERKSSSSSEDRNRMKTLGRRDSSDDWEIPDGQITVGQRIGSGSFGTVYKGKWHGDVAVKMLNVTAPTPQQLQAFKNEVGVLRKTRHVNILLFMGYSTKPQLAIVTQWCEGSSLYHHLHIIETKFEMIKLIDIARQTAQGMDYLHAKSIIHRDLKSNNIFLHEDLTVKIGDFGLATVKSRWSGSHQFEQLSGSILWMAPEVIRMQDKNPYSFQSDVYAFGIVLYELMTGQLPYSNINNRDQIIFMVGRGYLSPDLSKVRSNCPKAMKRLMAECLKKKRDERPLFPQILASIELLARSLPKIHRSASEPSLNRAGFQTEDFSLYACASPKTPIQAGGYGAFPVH
# [10] = molecular target: Serine/threonine-protein kinase pim-1 (Homo sapiens) (UniProt P11309); assay: Inhibition of His-tagged full length recombinant human PIM1 expressed in baculovirus expression system at 1 uM by Selectscreen kinase assay; method in brief: as §1
# Serine/threonine-protein kinase pim-1 (Homo sapiens), sequence (P11309 whole entry, looked up): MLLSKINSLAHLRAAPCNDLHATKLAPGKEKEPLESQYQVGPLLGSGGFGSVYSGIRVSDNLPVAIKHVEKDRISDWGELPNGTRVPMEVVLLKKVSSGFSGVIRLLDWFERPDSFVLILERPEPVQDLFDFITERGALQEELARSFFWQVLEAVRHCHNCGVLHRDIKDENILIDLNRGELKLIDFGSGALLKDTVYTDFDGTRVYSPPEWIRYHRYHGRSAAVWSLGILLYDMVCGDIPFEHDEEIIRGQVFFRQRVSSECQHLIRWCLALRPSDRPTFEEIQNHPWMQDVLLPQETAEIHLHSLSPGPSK
# [11] = test system: MDA-MB-231; assay: Inhibition of cell migration in human MDA-MB-231 cells measured after 48 hrs by wound healing assay; type: functional, cell-based; settings: dose 0.15-0.6 µM
# Method in brief: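 MDA-MB-231 cells (2×10^6/well) were grown to confluence and the monolayer was scratched with a pipette tip. Cells were washed with PBS, kept in serum-free medium and treated with DMSO or compound at 0.15, 0.3 or 0.6 μM for 48 h. Wound closure was photographed by inverted microscope at 24 and 48 h.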
# [12] = test system: MDA-MB-231; assay: Antiproliferative activity against human MDA-MB-231 cells assessed as cell viability at 2.5 uM measured after 24 hrs by MTT assay (reference value: 100%); type: functional; settings: read-out: Activity
# [13] = test system: MDA-MB-231; assay: Induction of apoptosis in human MDA-MB-231 cells assessed as necrotic cells at 0.4 uM incubated for 48 hrs by Annexin V-FITC/PI staining based flow cytometric analysis (reference value: 1.08%); type: functional
# [14] = test system: A549; assay: Antiproliferative activity against human A549 cells assessed as cell viability at 0.1 uM measured after 48 hrs by MTT assay (reference value: 100%); type: functional; settings: read-out: Activity
# [15] = test system: MDA-MB-231; assay: Induction of apoptosis in human MDA-MB-231 cells assessed as necrotic cells at 0.1 uM incubated for 48 hrs by Annexin V-FITC/PI staining based flow cytometric analysis (reference value: 1.08%); type: functional
# [16] = test system: MDA-MB-231; assay: Induction of apoptosis in human MDA-MB-231 cells assessed as viable cells at 0.4 uM incubated for 48 hrs by Annexin V-FITC/PI staining based flow cytometric analysis (reference value: 95.84%); type: functional; settings: read-out: Activity
# [17] = molecular target: ALK tyrosine kinase receptor (Homo sapiens) (UniProt Q9UM73); assay: Inhibition of GST-tagged human ALK expressed in baculovirus expression system at 1 uM by Selectscreen kinase assay; method in brief: as §1
# ALK tyrosine kinase receptor (Homo sapiens), sequence (Q9UM73 19-1620 limits assumed): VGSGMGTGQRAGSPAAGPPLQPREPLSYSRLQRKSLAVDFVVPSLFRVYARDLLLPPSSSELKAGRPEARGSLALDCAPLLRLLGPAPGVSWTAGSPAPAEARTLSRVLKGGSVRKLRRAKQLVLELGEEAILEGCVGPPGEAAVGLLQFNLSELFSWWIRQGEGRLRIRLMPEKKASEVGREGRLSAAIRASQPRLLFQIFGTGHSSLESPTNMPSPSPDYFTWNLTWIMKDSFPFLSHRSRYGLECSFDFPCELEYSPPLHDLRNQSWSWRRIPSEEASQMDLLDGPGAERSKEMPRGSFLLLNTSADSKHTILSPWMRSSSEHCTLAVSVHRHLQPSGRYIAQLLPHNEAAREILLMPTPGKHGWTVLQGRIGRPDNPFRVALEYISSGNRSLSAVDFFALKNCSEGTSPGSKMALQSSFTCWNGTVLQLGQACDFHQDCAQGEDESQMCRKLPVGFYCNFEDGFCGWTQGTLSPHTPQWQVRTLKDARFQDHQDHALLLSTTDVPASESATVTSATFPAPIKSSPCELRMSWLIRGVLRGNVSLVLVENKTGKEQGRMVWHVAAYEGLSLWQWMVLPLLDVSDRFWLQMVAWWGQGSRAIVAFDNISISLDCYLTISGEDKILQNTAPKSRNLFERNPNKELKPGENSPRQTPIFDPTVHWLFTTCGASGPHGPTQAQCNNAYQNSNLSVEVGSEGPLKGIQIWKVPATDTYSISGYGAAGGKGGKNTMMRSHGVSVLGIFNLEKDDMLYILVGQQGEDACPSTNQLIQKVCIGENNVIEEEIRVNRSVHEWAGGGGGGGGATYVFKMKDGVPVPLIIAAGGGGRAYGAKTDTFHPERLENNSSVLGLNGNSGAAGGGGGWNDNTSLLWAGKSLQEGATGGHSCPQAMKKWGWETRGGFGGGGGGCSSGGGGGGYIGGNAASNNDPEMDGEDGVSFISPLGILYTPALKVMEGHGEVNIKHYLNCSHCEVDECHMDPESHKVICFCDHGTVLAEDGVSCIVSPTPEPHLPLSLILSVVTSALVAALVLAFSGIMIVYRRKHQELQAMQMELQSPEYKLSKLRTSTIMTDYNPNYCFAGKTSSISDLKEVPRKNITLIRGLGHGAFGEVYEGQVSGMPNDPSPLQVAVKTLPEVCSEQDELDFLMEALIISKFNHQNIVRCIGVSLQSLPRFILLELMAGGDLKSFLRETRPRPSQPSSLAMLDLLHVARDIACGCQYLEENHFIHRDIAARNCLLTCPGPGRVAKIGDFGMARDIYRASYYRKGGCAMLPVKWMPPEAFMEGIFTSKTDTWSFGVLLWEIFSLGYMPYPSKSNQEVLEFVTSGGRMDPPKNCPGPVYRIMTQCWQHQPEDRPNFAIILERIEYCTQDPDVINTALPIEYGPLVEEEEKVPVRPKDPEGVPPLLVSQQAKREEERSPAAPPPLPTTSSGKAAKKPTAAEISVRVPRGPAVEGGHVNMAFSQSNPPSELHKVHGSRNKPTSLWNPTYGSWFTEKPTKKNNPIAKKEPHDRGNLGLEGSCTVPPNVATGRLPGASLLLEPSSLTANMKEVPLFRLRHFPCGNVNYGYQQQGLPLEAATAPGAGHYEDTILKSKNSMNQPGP
# [18] = molecular target: RAC-alpha serine/threonine-protein kinase (Homo sapiens) (UniProt P31749); assay: Inhibition of His-tagged human full length AKT1 expressed in baculovirus expression system at 1 uM by Selectscreen kinase assay; method in brief: as §1
# [19] = test system: MDA-MB-231; assay: Antiproliferative activity against human MDA-MB-231 cells assessed as cell viability at 0.5 uM measured after 24 hrs by MTT assay (reference value: 100%); type: functional; settings: read-out: Activity
# [20] = test system: MDA-MB-231; assay: Antiproliferative activity against human MDA-MB-231 cells assessed as cell viability at 2.5 uM measured after 48 hrs by MTT assay (reference value: 100%); type: functional; settings: read-out: Activity
# [21] = test system: A549; assay: Antiproliferative activity against human A549 cells assessed as inhibition of cell growth measured after 72 hrs by MTT assay; type: functional, cell-based; settings: A549, 72 h
# Method in brief: (§2)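 Cells were seeded at 4000–5000/well and held 24 h at 37 °C in 5% CO2. Compounds were added at the indicated final concentrations and incubated 72 h. MTT was added (5 mg/mL in PBS, stated as final) for 4 h at 37 °C. Formazan was dissolved in DMSO and absorbance read at 490 nm. The 50% growth-inhibitory concentration is the mean of three independent experiments ± SE.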
# [22] = molecular target: Protein kinase C theta type (Homo sapiens) (UniProt Q04759); assay: Inhibition of His-tagged full length human PKC theta expressed in baculovirus expression system at 1 uM by Selectscreen kinase assay; method in brief: as §1
# Protein kinase C theta type (Homo sapiens), sequence (Q04759 whole entry, looked up): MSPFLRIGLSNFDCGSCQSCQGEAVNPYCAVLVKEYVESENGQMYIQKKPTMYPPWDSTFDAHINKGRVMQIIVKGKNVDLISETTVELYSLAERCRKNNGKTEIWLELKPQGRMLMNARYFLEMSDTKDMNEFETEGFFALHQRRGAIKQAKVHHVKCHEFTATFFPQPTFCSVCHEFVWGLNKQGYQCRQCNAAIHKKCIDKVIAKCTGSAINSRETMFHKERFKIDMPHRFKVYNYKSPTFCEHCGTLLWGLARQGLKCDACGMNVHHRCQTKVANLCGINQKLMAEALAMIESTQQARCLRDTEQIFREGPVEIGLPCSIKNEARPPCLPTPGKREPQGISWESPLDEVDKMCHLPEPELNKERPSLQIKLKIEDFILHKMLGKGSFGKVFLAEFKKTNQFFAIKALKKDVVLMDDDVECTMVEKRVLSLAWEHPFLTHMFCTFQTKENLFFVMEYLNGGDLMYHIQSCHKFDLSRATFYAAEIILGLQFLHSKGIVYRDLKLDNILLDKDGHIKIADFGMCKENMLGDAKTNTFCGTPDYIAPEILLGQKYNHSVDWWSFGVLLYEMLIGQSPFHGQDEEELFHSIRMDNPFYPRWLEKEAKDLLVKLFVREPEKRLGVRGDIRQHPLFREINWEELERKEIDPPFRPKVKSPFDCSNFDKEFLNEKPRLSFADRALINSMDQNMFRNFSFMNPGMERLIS
# [23] = molecular target: Serine/threonine-protein kinase PAK 1 (Homo sapiens) (UniProt Q13153); assay: Inhibition of GST-tagged full length human PAK1 expressed in baculovirus expression system at 1 uM by Selectscreen kinase assay; method in brief: as §1
# Serine/threonine-protein kinase PAK 1 (Homo sapiens), sequence (Q13153 whole entry): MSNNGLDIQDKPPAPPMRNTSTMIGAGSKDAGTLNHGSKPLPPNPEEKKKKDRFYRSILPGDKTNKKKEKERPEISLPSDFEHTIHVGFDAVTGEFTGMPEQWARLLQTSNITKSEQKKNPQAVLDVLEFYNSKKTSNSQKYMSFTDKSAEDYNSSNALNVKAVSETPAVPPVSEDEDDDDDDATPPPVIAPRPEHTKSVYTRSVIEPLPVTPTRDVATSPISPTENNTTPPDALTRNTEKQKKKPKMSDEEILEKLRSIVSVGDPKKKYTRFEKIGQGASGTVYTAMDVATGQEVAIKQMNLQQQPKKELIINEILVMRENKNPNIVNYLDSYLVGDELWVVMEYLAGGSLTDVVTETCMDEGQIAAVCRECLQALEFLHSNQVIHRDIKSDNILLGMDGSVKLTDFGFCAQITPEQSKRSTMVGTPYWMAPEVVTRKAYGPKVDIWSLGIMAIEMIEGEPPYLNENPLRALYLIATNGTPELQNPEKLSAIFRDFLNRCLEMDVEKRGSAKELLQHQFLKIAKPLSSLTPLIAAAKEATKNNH
# [24] = test system: MDA-MB-231; assay: Induction of apoptosis in human MDA-MB-231 cells assessed as necrotic cells at 0.2 uM incubated for 48 hrs by Annexin V-FITC/PI staining based flow cytometric analysis (reference value: 1.08%); type: functional
# [25] = test system: MDA-MB-231; assay: Induction of apoptosis in human MDA-MB-231 cells incubated for 48 hrs by Annexin V-FITC/PI staining based flow cytometric analysis; type: functional, cell-based; settings: dose 0.1-0.4 µM
# [26] = test system: MDA-MB-231; assay: Antiproliferative activity against human MDA-MB-231 cells assessed as inhibition of cell growth measured after 72 hrs by MTT assay; type: functional, cell-based; settings: MDA-MB-231, 72 h; method in brief: as §2
# [27] = test system: A549; assay: Antiproliferative activity against human A549 cells assessed as cell viability at 0.5 uM measured after 24 hrs by MTT assay (reference value: 100%); type: functional; settings: read-out: Activity
# [28] = test system: MDA-MB-231; assay: Induction of apoptosis in human MDA-MB-231 cells assessed as early apoptotic cells at 0.2 uM incubated for 48 hrs by Annexin V-FITC/PI staining based flow cytometric analysis (reference value: 1.58%); type: functional
# [29] = test system: MDA-MB-231; assay: Induction of cell cycle arrest in human MDA-MB-231 cells assessed as accumulation of cells at G2/M phase at 0.2 uM measured after 48 hrs by PI staining based flow cytometry method (reference value: 17.40%); type: functional
# [30] = molecular target: Serine/threonine-protein kinase mTOR (Homo sapiens) (UniProt P42345); assay: Inhibition of GST-tagged partial length human mTOR catalytic domain (1360-2549 residues) expressed in baculovirus expression system at 1 uM by Selectscreen kinase assay; method in brief: as §1
smiles,measurement,setting,value
COc1ccccc1-c1csc2cnc(Nc3ccc(C(=O)NC4CCNCC4)c(F)c3)nc12,viability at 2.5 µM,[1],18.8%
same,Activity,[2],26.21%
same,Activity,[3],7.21%
same,inhibition,[4],88%
same,inhibition,[5],27%
same,Activity,[6],Tde
same,viability at 0.5 µM,[7],32.2%
same,inhibition,[8],38%
same,inhibition,[9],51%
same,inhibition,[10],3%
same,inhibition,[11],Dose-dependent effect
same,viability at 2.5 µM,[12],52.2%
same,Activity,[13],4.4%
same,viability at 0.1 µM,[14],78.7%
same,Activity,[15],2.97%
same,viability at 0.4 µM,[16],53.8%
same,inhibition,[17],95%
same,inhibition,[18],15%
same,viability at 0.5 µM,[19],73.7%
same,viability at 2.5 µM,[20],11.9%
same,IC50,[21],0.27 µM
same,inhibition,[22],48%
same,inhibition,[23],67%
same,Activity,[24],1.72%
same,Activity,[25],Dose-dependent effect
same,IC50,[26],0.19 µM
same,viability at 0.5 µM,[27],79.1%
same,Activity,[28],9.78%
same,Activity,[29],9.49%
same,inhibition,[30],2%
